The results in this text go back to ChEMBL document CHEMBL4393654, “Discovery and Early Clinical Development of an Inhibitor of 5-Lipoxygenase Activating Protein (AZD5718) for Treatment of Coronary Artery Disease” (J Med Chem, 2019).

Active and inactive are the calls of the source. The calls are words filed in the database; no cut-off is given here. Some results are limits rather than exact numbers.

In data set [1] the target is T1, Arachidonate 5-lipoxygenase-activating protein (Homo sapiens, UniProt P20292).
T1 sequence (P20292 whole entry): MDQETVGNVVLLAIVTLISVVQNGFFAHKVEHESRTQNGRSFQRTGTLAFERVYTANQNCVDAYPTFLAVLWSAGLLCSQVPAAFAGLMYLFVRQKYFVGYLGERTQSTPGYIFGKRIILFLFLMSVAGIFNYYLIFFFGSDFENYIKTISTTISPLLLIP
The data set is described as follows: Inhibition of [3H]MK0591 binding to human FLAP expressed in […] cell membranes measured after 60 to 80 mins by microbeta scintillation counting method.

Data set [2] deals with T2, Arachidonate 5-lipoxygenase-activating protein (Homo sapiens) (UniProt P20292).
T2 sequence (whole entry): T1 sequence (P20292 whole entry)
The data set is described as follows: Inhibition of FLAP in human whole blood assessed as reduction in calcium ionophore-stimulated LTB4 production preincubated for 4 hrs followed by calcium ionophore stimulation and measured after 20 mins by EIA. Format: tissue-based. The gist of the method: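 Fresh human whole blood was incubated with compound for 4 h, then stimulated with calcium ionophore, and LTB4 production was measured as the 5-LO pathway read-out. IC50 was also converted to a free value: IC50 × (Fu/100), where Fu = 100 − human plasma protein binding (%).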

The nature of data set [3]: Oral bioavailability in rat at 2 umol/kg. In kind it is ADME, organism-based. The note with it: in vivo.
The nature of data set [4]: Clearance in rat at 1 umol/kg, iv. To be noted: in vivo. Format: ADME.
A short description of data set [5]: Clearance in Beagle dog at 1 umol/kg, iv. Format: ADME, Canis lupus familiaris. To be noted: in vivo.
Data set [6] is described as follows: Half life in Beagle dog at 1 umol/kg, iv. Format: ADME, Canis lupus familiaris. The note with it: in vivo.
Data set [7] is described as follows: Volume of distribution at steady state in Beagle dog at 1 umol/kg, iv. The note with it: in vivo, read-out: Vdss. Format: ADME, Canis lupus familiaris.
Another data set deals with THP-1. The data set is described as follows: Cytotoxicity against human THP1 cells assessed as reduction in cell viability measured after 48 hrs by resazurin assay. In kind it is cell-based. To be noted: THP-1, 48 h. A general note: Alamar Blue is a resazurin reagent that responds to reducing activity.
The test system of a further data set is HepG2. The data set is described as follows: Cytotoxicity against human HepG2 cells assessed as reduction in ATP depletion in presence of glucose/galactose. Format: cell-based.
For data set [8], the target named is Prostaglandin G/H synthase 1 (Homo sapiens) (UniProt P23219). The experiment in a line: Activity at COX1 in human whole blood assessed as effect on […] production by EIA. Format: tissue-based.
Data set [9] deals with T3, Prostaglandin G/H synthase 2 (Homo sapiens) (UniProt P35354).
T3 sequence (whole entry): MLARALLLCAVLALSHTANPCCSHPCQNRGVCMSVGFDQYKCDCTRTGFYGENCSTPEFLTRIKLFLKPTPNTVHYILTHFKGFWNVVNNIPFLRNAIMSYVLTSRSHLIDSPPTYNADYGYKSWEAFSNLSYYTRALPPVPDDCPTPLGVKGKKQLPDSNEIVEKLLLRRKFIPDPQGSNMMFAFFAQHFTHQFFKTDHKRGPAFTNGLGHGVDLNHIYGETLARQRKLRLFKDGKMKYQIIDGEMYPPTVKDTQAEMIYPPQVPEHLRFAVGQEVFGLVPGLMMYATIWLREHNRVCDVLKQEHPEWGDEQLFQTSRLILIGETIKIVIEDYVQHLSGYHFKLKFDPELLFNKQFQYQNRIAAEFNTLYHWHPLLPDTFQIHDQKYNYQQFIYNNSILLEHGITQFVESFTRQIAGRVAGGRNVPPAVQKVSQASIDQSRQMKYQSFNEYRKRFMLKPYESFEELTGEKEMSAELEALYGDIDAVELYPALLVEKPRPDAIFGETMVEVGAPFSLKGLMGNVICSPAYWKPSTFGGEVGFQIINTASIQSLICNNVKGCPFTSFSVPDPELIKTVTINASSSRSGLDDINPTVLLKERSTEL
The data set is described as follows: Activity at COX2 in human whole blood assessed as effect on LPS-induced PGE2 production preincubated for 15 mins followed by LPS-stimulation and measured after overnight incubation by EIA. Format: tissue-based.

Data set [10] is filed under the species Homo sapiens. The experiment in a line: Selectivity ratio of compound effect on activity at COX1 in human whole blood to IC50 for FLAP in human whole blood.
The species entered for data set [11] is Homo sapiens. The experiment in a line: Selectivity ratio of compound effect on activity at COX2 in human whole blood to IC50 for FLAP in human whole blood.
Data set [12] relates to Cytochrome P450. The experiment in a line: Drug metabolism in human hepatocytes assessed as CYP450-mediated oxidation at 4 uM measured after 120 mins by LC-MS/MS analysis. In kind it is ADME, cell-based, Hepatocyte. To be noted: 2 h.
Data set [13] can be described thus: Oral bioavailability in rat at 2.5 umol/kg. Format: ADME, organism-based. The note with it: in vivo.
The target in the next data set is Bile salt export pump (Homo sapiens, UniProt O95342). The data set is described as follows: Inhibition of recombinant human BSEP expressed in baculovirus infected Sf21 insect cell vesicles assessed as reduction in NBD-taurocholate uptake by fluorescence assay. In kind it is ADME.
Data set [14] is described as follows: Cardiotoxicity in conscious telemetered Beagle dog. Format: toxicity, Canis lupus familiaris.
Data set [15] is described as follows: Cardiotoxicity in conscious telemetered Beagle dog assessed as effect on heart rate at 0.5 to 30 mg/kg administered as single iv infusion for 2 hrs measured up to 48 hrs post dose by telemetry. In kind it is toxicity, organism-based, Canis lupus familiaris. To be noted: in vivo. The gist of the method: (§1)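 Conscious beagle dogs were given the compound by intravenous infusion. Infusion was set to reach a target plasma concentration 100-fold above the predicted free human Cmax at the therapeutic dose, and cardiovascular parameters were recorded.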

A short description of data set [16]: Cardiotoxicity in conscious telemetered Beagle dog assessed as effect on arterial blood pressure at 0.5 to 30 mg/kg administered as single iv infusion for 2 hrs measured up to 48 hrs post dose by telemetry. To be noted: in vivo. In kind it is toxicity, organism-based, Canis lupus familiaris. The gist of the method: as §1
A short description of data set [17]: Cardiotoxicity in conscious telemetered Beagle dog assessed as effect on left ventricular parameters at 0.5 to 30 mg/kg administered as single iv infusion for 2 hrs measured up to 48 hrs post dose by telemetry. Format: toxicity, organism-based, Canis lupus familiaris. To be noted: in vivo. The gist of the method:
as §1

Data set [18] can be described thus: Cardiotoxicity in conscious telemetered Beagle dog assessed as effect on lead 2 electrocardiogram at 0.5 to 30 mg/kg administered as single iv infusion for 2 hrs measured up to 48 hrs post dose by telemetry. Format: toxicity, organism-based, Canis lupus familiaris. The note with it: in vivo. The essentials: as §1
Data set [19] can be described thus: Cardiotoxicity in conscious telemetered Beagle dog assessed as effect on body temperature at 0.5 to 30 mg/kg administered as single iv infusion for 2 hrs measured up to 48 hrs post dose by telemetry. Format: toxicity, organism-based, Canis lupus familiaris. To be noted: in vivo. The gist of the method:
as §1

The nature of data set [20]: Cardiotoxicity in rat assessed as effect on histopathological changes measured up to 28 days during compound dosing. In kind it is toxicity. The note with it: in vivo, 672 h.
Data set [21] in a line: Cardiotoxicity in dog assessed as effect on cardiac function measured up to 28 days during compound dosing. In kind it is toxicity, Canis lupus familiaris. The note with it: in vivo, 672 h.
The nature of data set [22]: Cardiotoxicity in dog assessed as effect on histopathological changes measured up to 28 days during compound dosing. Format: toxicity, Canis lupus familiaris. The note with it: in vivo, 672 h.
A short description of data set [23]: Half life in human at 60 to 1200 mg, po administered as single dose. Format: ADME, organism-based. To be noted: in vivo.
The test system of data set [24] is Cytochrome P450. The experiment in a line: Drug metabolism in human hepatocytes assessed as CYP450-mediated phase-2 glucuronidation/oxidation at 4 uM measured after 120 mins by LC-MS/MS analysis. Format: ADME, cell-based, Hepatocyte. The note with it: 2 h.
The nature of data set [25]: Oral bioavailability in rat at 2.8 umol/kg. In kind it is ADME, organism-based. To be noted: in vivo.
Data set [26] is described as follows: Clearance in rat at 2 umol/kg, iv. In kind it is ADME. The note with it: in vivo.
Data set [27] in a line: Half life in rat at 2 umol/kg, iv. The note with it: in vivo. In kind it is ADME.
Data set [28] can be described thus: Volume of distribution at steady state in rat at 2 umol/kg, iv. The note with it: in vivo, read-out: Vdss. Format: ADME.
Data set [29] can be described thus: Oral bioavailability in Beagle dog at 4.2 umol/kg. The note with it: in vivo. Format: ADME, organism-based, Canis lupus familiaris.
For data set [30], the system named is Cytochrome P450. The data set is described as follows: Drug metabolism in human hepatocytes assessed as CYP450-mediated phase-2 glucuronidation/ketone reduction at 4 uM measured after 120 mins by LC-MS/MS analysis. Format: ADME, cell-based, Hepatocyte. The note with it: 2 h.

Chain of Prostaglandin G/H synthase 1 (Homo sapiens) (P23219 whole entry): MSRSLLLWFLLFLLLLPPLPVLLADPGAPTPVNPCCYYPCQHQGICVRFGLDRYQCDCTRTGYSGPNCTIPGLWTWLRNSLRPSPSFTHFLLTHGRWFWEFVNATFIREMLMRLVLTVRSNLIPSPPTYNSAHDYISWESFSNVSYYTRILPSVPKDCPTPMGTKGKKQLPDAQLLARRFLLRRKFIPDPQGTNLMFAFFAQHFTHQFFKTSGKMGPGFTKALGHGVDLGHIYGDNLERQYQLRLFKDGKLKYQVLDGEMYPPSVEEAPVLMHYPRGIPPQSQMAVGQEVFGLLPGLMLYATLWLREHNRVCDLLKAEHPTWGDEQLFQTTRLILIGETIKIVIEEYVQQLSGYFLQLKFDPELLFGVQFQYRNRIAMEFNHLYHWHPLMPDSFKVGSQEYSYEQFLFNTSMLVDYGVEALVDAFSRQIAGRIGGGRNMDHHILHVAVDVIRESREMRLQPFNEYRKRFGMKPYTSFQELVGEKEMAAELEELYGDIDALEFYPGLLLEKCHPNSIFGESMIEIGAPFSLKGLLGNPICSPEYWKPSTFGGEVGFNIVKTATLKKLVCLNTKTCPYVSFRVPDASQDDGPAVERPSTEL
Chain of Bile salt export pump (O95342 whole entry): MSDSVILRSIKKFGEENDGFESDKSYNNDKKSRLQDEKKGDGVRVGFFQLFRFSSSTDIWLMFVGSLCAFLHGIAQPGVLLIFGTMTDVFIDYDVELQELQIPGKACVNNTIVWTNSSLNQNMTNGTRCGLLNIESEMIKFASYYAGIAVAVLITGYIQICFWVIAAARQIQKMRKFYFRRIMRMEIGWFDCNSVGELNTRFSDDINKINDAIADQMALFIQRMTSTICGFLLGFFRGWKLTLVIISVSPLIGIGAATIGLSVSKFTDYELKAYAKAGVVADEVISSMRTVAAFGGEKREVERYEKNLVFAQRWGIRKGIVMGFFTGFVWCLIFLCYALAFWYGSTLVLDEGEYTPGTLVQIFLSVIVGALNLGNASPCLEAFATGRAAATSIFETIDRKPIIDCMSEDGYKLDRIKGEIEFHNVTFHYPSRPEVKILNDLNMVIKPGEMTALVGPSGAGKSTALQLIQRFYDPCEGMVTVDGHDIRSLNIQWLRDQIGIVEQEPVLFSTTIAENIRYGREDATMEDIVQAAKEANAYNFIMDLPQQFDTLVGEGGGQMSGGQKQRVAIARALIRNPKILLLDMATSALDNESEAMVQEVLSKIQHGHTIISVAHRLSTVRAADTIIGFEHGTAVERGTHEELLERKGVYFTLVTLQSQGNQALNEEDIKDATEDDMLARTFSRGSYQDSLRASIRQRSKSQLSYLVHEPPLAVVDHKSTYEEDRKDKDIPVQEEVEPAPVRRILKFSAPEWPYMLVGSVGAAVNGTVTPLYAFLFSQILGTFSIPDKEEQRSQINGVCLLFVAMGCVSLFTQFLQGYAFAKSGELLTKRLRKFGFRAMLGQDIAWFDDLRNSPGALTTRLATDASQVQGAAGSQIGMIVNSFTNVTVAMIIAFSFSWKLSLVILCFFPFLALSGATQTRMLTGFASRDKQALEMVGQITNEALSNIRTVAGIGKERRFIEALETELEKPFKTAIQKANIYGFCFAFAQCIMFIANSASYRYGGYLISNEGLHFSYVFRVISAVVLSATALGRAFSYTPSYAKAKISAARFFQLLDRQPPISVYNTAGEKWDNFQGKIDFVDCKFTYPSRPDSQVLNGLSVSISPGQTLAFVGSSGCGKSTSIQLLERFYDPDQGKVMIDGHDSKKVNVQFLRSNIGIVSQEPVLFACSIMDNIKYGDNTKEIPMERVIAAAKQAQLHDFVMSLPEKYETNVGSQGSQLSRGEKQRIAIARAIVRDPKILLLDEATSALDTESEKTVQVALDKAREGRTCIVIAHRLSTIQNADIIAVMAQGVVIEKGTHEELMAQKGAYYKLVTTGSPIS

One may read the IC50 as the concentration that inhibits the measured activity by half. What is called bioavailability is dose-corrected exposure relative to a reference, in per cent. Low readings indicate little systemic uptake, high ones much systemic uptake. A word on the clearance: it is the rate of elimination divided by the concentration. The term half-life denotes how long it takes for the measured level to halve. High values mean slow decline, low ones rapid decline. In the case of `Cc1cc(-c2ccc(C(=O)[C@@H]3CCCC[C@H]3C(=O)Nc3cnn(C)c3C(=O)NOC(C)(C)C)cc2)[nH]n1`, the IC50 in data set [1] is 0.0058 µM; with THP-1 it was above 250 µM; with HepG2, above 250 µM. In addition, the fIC50 in [2] stood at 1.6 nM. This compound returned a bioavailability in data set [3] of 12%. In addition, the clearance came to 1.2 mL/min/kg in data set [4] and 2 mL/min/kg in data set [5]. Besides, in data set [6], the half-life is 7 h. Further, the Vd in data set [7] amounted to 0.4 L/kg. In addition, the outcome in [8] and in data set [9] was inactive. Further, the Selectivity ratio in the data set filed under Homo sapiens [10] and in the data set listed under Homo sapiens [11] was above 100 each time. Moreover, the Drug metabolism entry with Cytochrome P450 [12] was “Metabolite_Detected”.

Compound `Cc1cc(-c2ccc(C(=O)[C@@H]3CCCC[C@H]3C(=O)Nc3cnn4c3C(=O)NCC4)cc2)[nH]n1` registered a clearance in [4] of 36 mL/min/kg. Also, the bioavailability in [13] is 14%. For the same compound, the IC50 on Bile salt export pump was in the range of 74 to 340 µM. Further, the Activity result in data set [14], in data set [15], in data set [16], in data set [17], in data set [18] and in data set [19] was “Non-Toxic” throughout. Besides, the Activity result in [20], in data set [21] and in [22] was “Non-Toxic” in each case. The compound further showed a half-life in [23] of 12 h. Also, in the data set on Cytochrome P450 [24], the Drug metabolism result is “Metabolite_Detected”.

As for `Cc1cc(-c2ccc(C(=O)[C@@H]3CCCC[C@H]3C(=O)Nc3cnn(C)c3S(N)(=O)=O)cc2)[nH]n1`, the bioavailability in [25] is 14%; in data set [29], 65%. Besides, the clearance in data set [26] worked out at 10 mL/min/kg. The same compound had a half-life in data set [27] of 2.9 h. For the same compound, the Vd in data set [28] worked out at 1.3 L/kg. In the data set on Cytochrome P450 [30], the Drug metabolism entry was “Metabolite_Detected”.
